ChEMBL document CHEMBL1124456, “Synthesis and structure-activity relationship of substituted tetrahydro- and hexahydro-1,2-benzisothiazol-3-one 1,1-dioxides and thiadiazinones: potential anxiolytic agents” (J Med Chem, 1989)
Values belong to the compound of their own block, whether it stands above or below them. The source made the active and inactive calls. No cut-off for these calls is given here.

Key:
[1] = molecular target: D(2) dopamine receptor (Rattus norvegicus) (UniProt P61169); assay: In vitro ability to inhibit [3H]spiperone binding to Dopamine receptor D2 of rat limbic structures at 10 uM; type: tissue-based; conditions: Limbic system
Rattus norvegicus [2] = species: Rattus norvegicus; assay: Anti-psychotic activity from the ability to block discrete trial conditioned avoidance response (CAR) of rats.; type: functional
Method in brief: (§1)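 Discrete-trial conditioned avoidance in male CD rats kept at about 400–450 g body weight. Dosing was ip or po, 30 min before testing, with at least five rats per dose (20 or 40 mg/kg, or a dose range). Computer recorded intertrial, avoidance and escape responses and no-response trials. Avoidance-block trials were taken as % of total trials, with control avoidance set at 100%. AB50 came from a least-squares dose-effect regression line.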

Rattus norvegicus [3] = species: Rattus norvegicus; assay: (§2) Antipsychotic activity was evaluated from the ability to block discrete trial conditioned avoidance response (CAR) of rats; type: functional
Method in brief: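 Male CD rats (about 400–450 g) trained in discrete-trial avoidance. Compound given ip or po 30 min before testing, at 20 or 40 mg/kg or over a dose range, with at least five rats per dose. Intertrial, avoidance, escape and no-response trials were recorded. Avoidance block is the percentage of trials without avoidance. AB50 comes from a least-squares dose–effect regression line.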

Rattus norvegicus [4] = assay: Compound was tested for antagonism of apomorphine-induced climbing behavior, after intraperitoneal dosing; type: functional; conditions: ip
Rattus norvegicus [5] = assay: Compound was tested for antagonism of apomorphine-induced stereotyped behavior, after intraperitoneal dosing; NA is Inactive; type: functional, organism-based
Method in brief: (§3)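 High-dose apomorphine-induced stereotyped behavior procedure. Test agents were given ip at doses up to 60 mg/kg.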

Rattus norvegicus [6] = assay: In vivo ability (10.0 mg/kg) was to elicit serotonin syndrome in rat; type: functional
Method in brief: (§4)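 Rat in vivo test adapted from published serotonin syndrome methods. Agents given ip; 5-MeO-DMT at 3.0 mg/kg ip was used to elicit the syndrome. Behaviour rated and reported as mean total score (±SEM).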

Rattus norvegicus [7] = assay: In vivo ability (10.0 mg/kg) was to antagonize serotonin syndrome in rat; type: functional; method in brief: as §4
[8] = molecular target: T1, 5-hydroxytryptamine receptor 1A (Rattus norvegicus, UniProt P19327); assay: In vitro ability to inhibit [3H]8-OH-DPAT binding to 5-hydroxytryptamine 1A receptor of rat hippocampus and the value ranges from 245 to 736; type: tissue-based
T1 sequence (P19327 whole entry): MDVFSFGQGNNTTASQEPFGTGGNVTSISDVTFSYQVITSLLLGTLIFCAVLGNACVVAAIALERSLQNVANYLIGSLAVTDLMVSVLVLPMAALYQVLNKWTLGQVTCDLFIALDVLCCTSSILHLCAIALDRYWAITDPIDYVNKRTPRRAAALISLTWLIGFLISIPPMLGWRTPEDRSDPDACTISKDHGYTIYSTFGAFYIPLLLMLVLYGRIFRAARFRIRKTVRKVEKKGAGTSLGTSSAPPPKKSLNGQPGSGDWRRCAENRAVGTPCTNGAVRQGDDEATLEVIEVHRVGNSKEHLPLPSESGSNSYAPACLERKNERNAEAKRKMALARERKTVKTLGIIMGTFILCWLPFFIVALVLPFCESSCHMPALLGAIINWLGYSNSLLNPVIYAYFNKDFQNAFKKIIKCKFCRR

Rattus norvegicus [9] = species: Rattus norvegicus; assay: as §2; type: functional; method in brief: as §1; remark: listed apart in the source
[10] = molecular target: T1, 5-hydroxytryptamine receptor 1A; assay: In vitro ability to inhibit [3H]8-OH-DPAT binding to 5-hydroxytryptamine 1A receptor of rat hippocampus and the value ranges from 25 - 84; type: tissue-based
[11] = molecular target: D(2) dopamine receptor (Rattus norvegicus) (UniProt P61169); assay: Inhibition of [3H]spiperone binding to Dopamine receptor D2 of rat limbic structures; type: tissue-based; parameters: concentration or dose not given beside the values; conditions: Limbic system, concentration not given here
Rattus norvegicus [12] = species: Rattus norvegicus; assay: Anti psychotic activity was evaluated from the ability to block discrete trial conditioned avoidance response (CAR) of rats and the value ranges from 32-61; type: functional; method in brief: as §1
Rattus norvegicus [13] = assay: Compound was tested for antagonism of apomorphine-induced climbing behavior, after intraperitoneal dosing; 1.29-27.21; type: functional; conditions: ip
Rattus norvegicus [14] = assay: Compound was tested for antagonism of apomorphine-induced stereotyped behavior, after intraperitoneal dosing.; type: functional; conditions: ip; method in brief: as §3
[15] = molecular target: T1, 5-hydroxytryptamine receptor 1A; assay: In vitro ability to inhibit [3H]8-OH-DPAT binding to 5-hydroxytryptamine 1A receptor of rat hippocampus and the value ranges from 12 to 20.; type: tissue-based
Rattus norvegicus [16] = species: Rattus norvegicus; assay: Anti psychotic activity was evaluated from the ability to block discrete trial conditioned avoidance response (CAR) of rats, value ranges from 32-71.; type: functional; method in brief: as §1
[17] = molecular target: T1, 5-hydroxytryptamine receptor 1A; assay: In vitro ability to inhibit [3H]-8-OH-DPAT binding to 5-hydroxytryptamine 1A receptor of rat hippocampus. and the value ranges from 16 - 27; type: tissue-based
[18] = molecular target: T1, 5-hydroxytryptamine receptor 1A; assay: In vitro ability to inhibit [3H]8-OH-DPAT binding to 5-hydroxytryptamine 1A receptor of rat hippocampus and value ranges from 6 - 13; type: tissue-based
[19] = molecular target: D(2) dopamine receptor (Rattus norvegicus) (UniProt P61169); assay: Inhibition of [3H]-spiperone binding to dopamine receptor D2 of rat limbic structures at 1 uM.; conditions: Limbic system
[20] = molecular target: T2, 5-hydroxytryptamine receptor 1A (Rattus norvegicus) (UniProt P19327); assay: In vitro ability to inhibit [3H]-8-OH-DPAT binding to 5-hydroxytryptamine 1A receptor of rat hippocampus at 1 uM; type: tissue-based
T2 sequence (whole entry): T1 sequence (P19327 whole entry)

Rattus norvegicus [21] = species: Rattus norvegicus; assay: Anti psychotic activity was evaluated from the ability to block discrete trial conditioned avoidance response (CAR) of rats. (95%CI); 39 to 53; type: functional; method in brief: as §1
[22] = molecular target: Adrenergic receptor alpha-1 (Rattus norvegicus) (UniProt P15823+P23944+P43140); assay: Percent inhibition of Alpha-1 adrenergic receptor by 1 uM of compound; type: protein assay
[23] = molecular target: GABA-A receptor; anion channel (Rattus norvegicus) (UniProt O09028+P15431+P18506+P18508+P19969+P20236+P23574+P23576+P28471+P28473+P30191+P62813+P63079+P63138+Q91ZM7+Q9ES14); assay: Percent inhibition of GABA-A benzodiazepine receptor at 1 uM; type: protein-complex assay
Method in brief: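 Incubated with 1.5×10^-9 M [³H]diazepam for 30 min at 4 °C, then filtered on GF/C and counted by scintillation. Nonspecific binding defined with 3×10^-6 M unlabelled diazepam.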

[24] = molecular target: Adrenergic receptor beta (Rattus norvegicus) (UniProt P18090+P10608+P26255); assay: Percent inhibition of Beta adrenergic receptor by 1 uM of compound; type: protein assay
[25] = molecular target: T1, 5-hydroxytryptamine receptor 1A; assay: In vitro ability to inhibit [3H]8-OH-DPAT binding to 5-hydroxytryptamine 1A receptor of rat hippocampus and the value ranges from 12 to 17.; type: tissue-based

D(2) dopamine receptor (Rattus norvegicus), sequence (P61169 whole entry): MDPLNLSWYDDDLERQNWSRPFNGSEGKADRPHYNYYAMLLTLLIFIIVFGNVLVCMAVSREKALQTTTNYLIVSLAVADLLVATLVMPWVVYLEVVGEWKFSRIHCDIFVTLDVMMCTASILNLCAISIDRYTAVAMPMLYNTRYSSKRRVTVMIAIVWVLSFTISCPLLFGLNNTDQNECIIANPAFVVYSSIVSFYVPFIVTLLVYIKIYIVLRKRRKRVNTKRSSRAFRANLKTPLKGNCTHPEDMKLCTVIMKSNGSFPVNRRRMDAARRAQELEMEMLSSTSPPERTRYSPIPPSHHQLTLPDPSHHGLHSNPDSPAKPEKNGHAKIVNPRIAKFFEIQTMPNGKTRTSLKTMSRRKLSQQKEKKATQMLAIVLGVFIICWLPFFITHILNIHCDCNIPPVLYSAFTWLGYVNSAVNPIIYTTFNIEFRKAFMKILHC

Compound: CC1=C(C)CC2C(C1)C(=O)N(CCCCN1CCN(c3cncc(Cl)n3)CC1)S2(=O)=O.Cl.Cl.Cl (centres undefined)
inhibition [1]: 66% | AB50 (Rattus norvegicus [2]): 40 mg/kg

Compound: O=C1c2ccccc2S(=O)(=O)N1CCCCN1CCN(c2ncccn2)CC1 [IPSAPIRONE]
AB50 (Rattus norvegicus [3]): 42 mg/kg | ED50 (Rattus norvegicus [4]): 26 mg/kg | ED50 (Rattus norvegicus [5]): inactive | Mean (Rattus norvegicus [6]): 2.4 | Mean (Rattus norvegicus [7]): 8.4

Compound: Cl.Cl.O=C1C2C3CCC(C3)C2S(=O)(=O)N1CCCCN1CCN(c2cccc(C(F)(F)F)c2)CC1 (centres undefined)
Ki [15]: 0.016 µM | inhibition [11]: 97% | AB50 (Rattus norvegicus [16]): 43 mg/kg

Compound: Cl.Cl.O=C1c2ccccc2S(=O)(=O)N1CCCCN1CCN(c2cnccn2)CC1
Ki [18]: 0.009 µM | inhibition [19]: 43% | AB50 (Rattus norvegicus [2]): 40 mg/kg

Compound: O=C1CC2(CCCC2)CC(=O)N1CCCCN1CCN(c2ncccn2)CC1 [BUSPIRONE]
inhibition [22]: 33% | inhibition [23]: 0% | inhibition [24]: 0% | AB50 (Rattus norvegicus [3]): 32 mg/kg | Mean (Rattus norvegicus [6]): 2.9 | Mean (Rattus norvegicus [7]): 6.1

Compound: Cl.Cl.O=C1C2C3C=CC(C3)C2S(=O)(=O)N1CCCCN1CCN(c2cccc(C(F)(F)F)c2)CC1 (centres undefined)
Ki [25]: 0.015 µM | AB50 (Rattus norvegicus [2]): 51 mg/kg

Now from value to compound, other results behind:

Ki [8]: 0.434 µM
Compound: Cl.Cl.O=C1C2C3C=CC(C3)C2S(=O)(=O)N1CCCCN1CCN(c2ncccn2)CC1 (centres undefined)
AB50 (Rattus norvegicus [9]): 45 mg/kg

Ki [10]: 0.045 µM | inhibition [11]: 98%
Compound: Cl.Cl.Cl.O=C1C2C3CCC(C3)C2S(=O)(=O)N1CCCCN1CCN(c2cccc(Cl)c2)CC1 (centres undefined)
AB50 (Rattus norvegicus [12]): 41 mg/kg | ED50 (Rattus norvegicus [13]): 16 mg/kg | ED50 (Rattus norvegicus [14]): 34 mg/kg

Ki [17]: 0.021 µM | inhibition [11]: 70%
Compound: Cl.O=C1C2C3CCC(C4CC43)C2S(=O)(=O)N1CCCCN1CCN(c2ncccn2)CC1 (centres undefined)
AB50 (Rattus norvegicus [2]): 40 mg/kg

inhibition [20]: 51% | inhibition [11]: 32%
Compound: Cl.O=C1C2C3CCC(C3)C2S(=O)(=O)N1CCCCN1CCN(c2cncc(Cl)n2)CC1 (centres undefined)
AB50 (Rattus norvegicus [21]): 45 mg/kg
